Data as given in ChEMBL document CHEMBL1152968, “Phenylethanoid and lignan glycosides from polar extracts of Lantana, a genus of verbenaceous plants widely used in traditional herbal therapies” (J Nat Prod, 2009).
Calls of active or inactive are those of the source.

Experiments:
Assay type in all cases: functional, cell-based
U-937 = assay: Cytotoxicity against human U937 cells at 10 uM after 48 hrs by fluorescent microplate assay
In short: (§1)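 Cells were seeded in 96-well plates in RPMI 1640 with 10% fetal calf serum and 10 units/mL penicillin-streptomycin. They were then cultured 24 h at 37 °C in humidified 5% CO2 before treatment. Compounds were added dissolved in DMSO, and the read-out was cell viability.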

HL-60 = assay: Cytotoxicity against human HL60 cells at 10 uM after 48 hrs by fluorescent microplate assay; in short: as §1
U-266 = assay: Cytotoxicity against human U266 cells at 10 uM after 48 hrs by fluorescent microplate assay; in short: as §1
CCRF-CEM = assay: Cytotoxicity against human CEM cells at 10 uM after 48 hrs by fluorescent microplate assay; in short: as §1
Jurkat = assay: Cytotoxicity against human Jurkat cells at 10 uM after 48 hrs by fluorescent microplate assay; in short: as §1
KG-1 = assay: Cytotoxicity against human KG1 cells at 10 uM after 48 hrs by fluorescent microplate assay; in short: as §1
NCI-H929 = assay: Cytotoxicity against human NCI-H929 cells at 10 uM after 48 hrs by fluorescent microplate assay; in short: as §1
K562 = assay: Cytotoxicity against human K562 cells at 10 uM after 48 hrs by fluorescent microplate assay; in short: as §1

Measured: Activity

O=C(/C=C/c1ccc(O)c(O)c1)O[C@H]1[C@H](O[C@@H]2OC[C@](O)(CO)[C@H]2O)[C@@H](O)[C@H](OCCc2ccc(O)c(O)c2)O[C@@H]1CO[C@@H]1OC[C@H](O[C@@H]2OC[C@](O)(CO)[C@H]2O)[C@H](O)[C@H]1O
inactive: U-937 | HL-60 | U-266 | CCRF-CEM | Jurkat | KG-1 | NCI-H929 | K562

COc1cc([C@H]2Oc3c(OC)cc([C@H](O)[C@H](O)CO[C@@H]4O[C@H](CO)[C@@H](O)[C@H](O)[C@H]4O)cc3[C@@H]2CO)ccc1O
inactive: U-937 | HL-60 | U-266 | CCRF-CEM | Jurkat | KG-1 | NCI-H929 | K562
